Source: ChEMBL document CHEMBL1287787, “Design and synthesis of disubstituted thiophene and thiazole based inhibitors of JNK” (Bioorg Med Chem Lett, 2010)

Columns and labels:
[1] = molecular target: Mitogen-activated protein kinase 8 (Homo sapiens, UniProt P45983); assay: Inhibition of recombinant JNK1 after 60 mins by TR-FRET assay
[2] = molecular target: Mitogen-activated protein kinase 9 (Homo sapiens, UniProt P45984); assay: Inhibition of recombinant JNK2 after 60 mins by TR-FRET assay
[3] = molecular target: Mitogen-activated protein kinase 10 (Homo sapiens, UniProt P53779); assay: Inhibition of recombinant JNK3 after 60 mins by TR-FRET assay
[4] = Metabolic stability in mouse liver microsomes assessed as compound remaining after 30 mins; assay type: ADME, Microsome; details: read-out: Stability
Outline: (§1)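 Test compound incubated with mouse or human liver microsomes for 30 min. Read-out is the percent of parent compound remaining at the end of the incubation.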

[5] = Metabolic stability in human liver microsomes assessed as compound remaining after 30 mins; assay type: ADME, Microsome; details: read-out: Stability; outline: as §1

Mitogen-activated protein kinase 8, sequence (P45983 whole entry): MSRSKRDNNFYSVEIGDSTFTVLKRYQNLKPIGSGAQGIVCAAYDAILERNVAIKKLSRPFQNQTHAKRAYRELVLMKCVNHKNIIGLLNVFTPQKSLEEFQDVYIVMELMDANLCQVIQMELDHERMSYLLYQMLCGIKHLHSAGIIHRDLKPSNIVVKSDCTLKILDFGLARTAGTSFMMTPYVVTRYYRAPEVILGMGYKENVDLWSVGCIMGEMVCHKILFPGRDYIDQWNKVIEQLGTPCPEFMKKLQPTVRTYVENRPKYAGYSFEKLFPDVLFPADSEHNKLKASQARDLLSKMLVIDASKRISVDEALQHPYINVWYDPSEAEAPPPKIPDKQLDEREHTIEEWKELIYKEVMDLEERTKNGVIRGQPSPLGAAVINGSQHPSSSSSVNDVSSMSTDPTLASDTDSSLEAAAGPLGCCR
Mitogen-activated protein kinase 9, sequence (P45984 whole entry): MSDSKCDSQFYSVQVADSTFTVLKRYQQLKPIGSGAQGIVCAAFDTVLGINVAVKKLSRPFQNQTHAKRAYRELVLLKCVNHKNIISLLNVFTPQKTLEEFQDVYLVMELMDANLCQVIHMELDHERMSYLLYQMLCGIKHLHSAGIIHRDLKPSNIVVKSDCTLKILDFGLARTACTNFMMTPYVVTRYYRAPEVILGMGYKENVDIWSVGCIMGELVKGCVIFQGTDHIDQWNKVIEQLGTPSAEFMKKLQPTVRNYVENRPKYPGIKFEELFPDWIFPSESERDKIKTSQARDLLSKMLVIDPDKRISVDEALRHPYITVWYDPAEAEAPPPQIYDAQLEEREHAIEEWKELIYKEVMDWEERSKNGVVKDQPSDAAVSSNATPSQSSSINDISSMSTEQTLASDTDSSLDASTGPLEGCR
Mitogen-activated protein kinase 10, sequence (P53779 whole entry): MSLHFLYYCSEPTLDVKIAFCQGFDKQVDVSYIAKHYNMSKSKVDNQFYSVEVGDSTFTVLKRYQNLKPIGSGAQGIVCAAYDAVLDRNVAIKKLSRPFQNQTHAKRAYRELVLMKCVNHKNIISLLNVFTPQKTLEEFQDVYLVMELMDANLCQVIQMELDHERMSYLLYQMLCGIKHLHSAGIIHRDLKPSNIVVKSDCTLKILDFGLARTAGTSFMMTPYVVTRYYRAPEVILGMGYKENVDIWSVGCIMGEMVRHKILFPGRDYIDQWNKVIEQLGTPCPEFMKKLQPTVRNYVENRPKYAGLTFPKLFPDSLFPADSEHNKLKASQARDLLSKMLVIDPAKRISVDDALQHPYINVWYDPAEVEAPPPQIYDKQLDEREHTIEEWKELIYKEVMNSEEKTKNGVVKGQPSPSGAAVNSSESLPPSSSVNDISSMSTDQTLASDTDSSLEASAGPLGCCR

Structure (SMILES) | IC50 [1] [µM] | IC50 [2] [µM] | IC50 [3] [µM] | remaining at 0.5 h [4] [%] | remaining at 0.5 h [5] [%]
COC(=O)c1sccc1NC(=O)Cc1ccc(-n2ccnc2)cc1 | 1 | > 50 | 1.6 | – | –
Cc1ccncc1NC(=O)Cc1cccc2ccccc12 | > 50 | > 50 | > 50 | – | –
CC(C)OC(=O)c1sccc1NC(=O)Cc1ccccc1 | 0.5 | 47.7 | 1.4 | – | –
COc1ccc(CC(=O)Nc2ccsc2-n2cncn2)cc1 | 43.6 | > 50 | 45.6 | – | –
COC(=O)c1cccnc1NC(=O)Cc1cccc2ccccc12 | > 50 | > 50 | > 50 | – | –
CC(=O)c1sccc1NC(=O)Cc1ccccc1 | 6.3 | > 50 | 17 | – | –
COC(=O)c1sccc1NC(=O)Cc1ccc(OC)cc1 | 0.8 | 14.1 | 1 | – | –
COC(=O)c1nnsc1NC(=O)Cc1cccc2ccccc12 | > 50 | > 50 | > 50 | – | –
COC(=O)c1sccc1NC(=O)Cc1cccs1 | – | 21.4 | – | – | –
COCCN(C)C(=O)c1sccc1NC(=O)Cc1ccccc1 | – | > 50 | > 50 | – | –
COC(=O)c1sccc1NC(=O)Cc1ccc(C(F)(F)F)cc1 | 2 | > 50 | 6.9 | – | –
COC(=O)c1scnc1NC(=O)Cc1cccc2ccccc12 | > 50 | > 50 | > 50 | – | –
COC(=O)c1sccc1NC(=O)Cc1ccc2ccccc2c1 | 0.6 | > 50 | 3.9 | – | –
C=C(C)c1sccc1NC(=O)Cc1ccccc1 | – | – | > 50 | – | –
COCCNC(=O)c1sccc1NC(=O)Cc1ccccc1 | 2.3 | > 50 | 3.8 | – | –
C/C(=N/O)c1sccc1NC(=O)Cc1ccccc1 | – | – | 29 | – | –
Cc1nccnc1NC(=O)Cc1cccc2ccccc12 | – | > 50 | > 50 | – | –
COC(=O)c1sccc1NC(=O)Cc1ccccc1-c1c[nH]nn1 | 7 | 35 | 12.6 | – | –
O=C(Cc1cccc2ccccc12)Nc1ccsc1-c1cc[nH]n1 | – | > 50 | – | 0 | 5
CCOC(=O)c1c(C)nsc1NC(=O)Cc1cccc2ccccc12 | > 50 | > 50 | > 50 | – | –
COC(=O)c1cscc1NC(=O)Cc1cccc2ccccc12 | 0.89 | 9.9 | 0.9 | – | –
COC(=O)c1nonc1NC(=O)Cc1cccc2ccccc12 | > 50 | > 50 | > 50 | – | –
NC(=O)c1sccc1NC(=O)Cc1ccccc1 | 2.6 | > 50 | 4.4 | – | –
O=C(Cc1ccccc1)Nc1ccsc1CO | – | – | > 50 | – | –

More lines, now with the values ahead:

IC50 [1] [µM] | IC50 [2] [µM] | IC50 [3] [µM] | remaining at 0.5 h [4] [%] | remaining at 0.5 h [5] [%] | Structure (SMILES)
– | 1.5 | – | 1 | 2 | Cc1cc(-c2sccc2NC(=O)Cc2cccc3ccccc23)n[nH]1
2.1 | 13.1 | 1.7 | – | – | COC(=O)c1ccccc1NC(=O)Cc1cccc2ccccc12
0.46 | > 50 | 0.69 | – | – | COC(=O)c1sccc1NC(=O)Cc1ccc(-c2ccncc2)cc1
– | 11.9 | – | 9 | 14 | COc1ccc(CC(=O)Nc2ccsc2-c2ncco2)cc1
0.4 | 14.6 | 1.5 | – | – | COC(=O)c1sccc1NC(=O)Cc1cccc2ccccc12
0.3 | 3 | 0.61 | – | – | COC(=O)c1sccc1NC(=O)Cc1cccc2ncccc12
0.7 | 22.8 | 2.7 | – | – | COC(=O)c1sccc1NC(=O)Cc1ccccc1
6.4 | 23.6 | 6.5 | – | – | COC(=O)c1cnccc1NC(=O)Cc1cccc2ccccc12
0.3 | 46.6 | 0.7 | – | – | CCOC(=O)c1sccc1NC(=O)Cc1ccccc1
6.6 | > 50 | 17.2 | – | – | COC(=O)c1sccc1NC(=O)Cc1ccncc1
